Several values for one entry are separate records, joined by “and”; a condition that tells them apart may be missing. Equal values may be shown once. Marks after values point to notes of the source that are not given here.
Experiments:
[1] = Safety: treatment-emergent adverse events, single-dose study; format: in vivo, human; conditions: Japanese, single dose 200 mg (n = 6)
Outline: (§1)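 Adverse events were monitored throughout the study in subjects randomized 3:1 to test compound or placebo. Single-dose subjects were discharged on day 3 and returned on day 7; twice-daily subjects were discharged on day 10 and returned on day 13. Events were coded by System Organ Class and preferred term (MedDRA 12.1). The investigator assessed relatedness and graded severity as mild, moderate or severe.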

[2] = tested on: peripheral lymphocyte subsets; assay: Peripheral lymphocyte subsets by flow cytometry, multiple-dose study; format: in vivo, human; conditions: 100 mg, 72 h after twice-daily dosing on day 7
[3] = Safety: treatment-emergent adverse events, multiple-dose study; format: in vivo, human; conditions: for Alanine aminotransferase increased / Any TEAE / Aspartate aminotransferase increased / Blood creatinine phosphokinase increased / Diarrhea / Feeling abnormal / Headache / Hot flush / Malaise / Neutrophil count decreased / Rash / White blood cell count increased: Japanese
Outline: as §1

[4] = Single-dose pharmacokinetics; format: in vivo, human; conditions: for CL/F, Mean (SD) / Aelast%, Mean (SD) / Aelast, Mean (SD): fasted; for Aelast%, Mean (SD) / Aelast, Mean (SD): urine
STAT5 phosphorylation = assay: Inhibition of STAT5 phosphorylation in IL-2-stimulated CD3-positive lymphocytes; format: in vivo, human; conditions: single doses 20–200 mg, Japanese and Caucasian
[5] = tested on: SULT2A1, nicotinamide N-methyltransferase; conditions: cited from earlier work
[6] = single- and multiple-dose studies
[7] = Caucasian, single oral dose 20 mg
[8] = Caucasian, single oral dose 60 mg
[9] = Caucasian, single oral dose 200 mg
[10] = Japanese, single oral dose 20 mg
[11] = Japanese, single oral dose 60 mg
[12] = Japanese, single oral dose 200 mg

## NC(=O)c1cnc2[nH]ccc2c1N[C@@H]1[C@@H]2CC3C[C@H]1C[C@@](O)(C3)C2 [peficitinib, Peficitinib]
[1]
  Diarrhea: 0 n (%)
  White blood cell count increased: 1 (16.7) n (%)
[2]
  largest change: decrease in the subset of CD3+, CD45RA+ and total naïve cells: 7.50%
[3]; 10 mg bid for 7 days (n = 6)
  Alanine aminotransferase increased: 1 (16.7)^b n (%)
  Any TEAE: 2 (33.3) n (%)
  Aspartate aminotransferase increased: 1 (16.7)^b n (%)
  Blood creatinine phosphokinase increased: 1 (16.7)^b n (%)
  Diarrhea: 0 n (%)
  Feeling abnormal: 1 (16.7)^b n (%)
  Headache: 1 (16.7)^b n (%)
  Hot flush: 1 (16.7)^b n (%)
  Malaise: 0 n (%)
  Neutrophil count decreased: 0 n (%)
  Rash: 0 n (%)
  White blood cell count increased: 1 (16.7)^b n (%)
[3]; 30 mg bid for 7 days (n = 6)
  Alanine aminotransferase increased: 0 n (%)
  Any TEAE: 3 (50.0) n (%)
  Aspartate aminotransferase increased: 0 n (%)
  Blood creatinine phosphokinase increased: 0 n (%)
  Diarrhea: 1 (16.7)^b n (%)
  Feeling abnormal: 0 n (%)
  Headache: 0 n (%)
  Hot flush: 0 n (%)
  Malaise: 0 n (%)
  Neutrophil count decreased: 0 n (%)
  Rash: 1 (16.7)^b n (%)
  White blood cell count increased: 2 (33.3)^d n (%)
[3]; 100 mg bid for 7 days (n = 6)
  Alanine aminotransferase increased: 1 (16.7)^b n (%)
  Any TEAE: 4 (66.7) n (%)
  Aspartate aminotransferase increased: 0 n (%)
  Blood creatinine phosphokinase increased: 0 n (%)
  Diarrhea: 0 n (%)
  Feeling abnormal: 0 n (%)
  Headache: 0 n (%)
  Hot flush: 0 n (%)
  Malaise: 0 n (%)
  Neutrophil count decreased: 3 n (%) and 3 (50.0)^b n (%)
  Rash: 0 n (%)
  White blood cell count increased: 0 n (%)
[3]; doses up to 200 mg daily for 7 days, healthy Japanese subjects
  tolerability: well tolerated
[3]; [6]
  serious TEAEs or TEAEs resulting in discontinuation: no serious TEAEs or TEAEs resulting in discontinuation
  severity of TEAEs: mild
[3]; three subjects receiving 100 mg twice daily
  Neutrophil counts recovered by: ≤ 8 days
[4]; [7]
  CL/F, Mean (SD): 108.5 (30.0) L/h
  Aelast%, Mean (SD): 14.2 %dose and 14.2 (3.6) %dose
  Aelast, Mean (SD): 2.9 (0.7) mg
[4]; [8]
  CL/F, Mean (SD): 117.8 (23.6) L/h
  Aelast%, Mean (SD): 10.6 (3.6) %dose
  Aelast, Mean (SD): 6.4 (2.2) mg
[4]; [9]
  CL/F, Mean (SD): 133.1 (15.0) L/h
  Aelast%, Mean (SD): 9.9 %dose and 9.9 (1.2) %dose
  Aelast, Mean (SD): 19.8 (2.4) mg
[4]; [10]
  CL/F, Mean (SD): 78.9 (13.5) L/h
  Aelast%, Mean (SD): 16.8 %dose and 16.8 (4.1) %dose
  Aelast, Mean (SD): 3.4 (0.8) mg
[4]; [11]
  CL/F, Mean (SD): 79.8 (19.2) L/h
  Aelast%, Mean (SD): 14.8 (2.8) %dose
  Aelast, Mean (SD): 8.9 (1.7) mg
[4]; [12]
  CL/F, Mean (SD): 79.8 (8.2) L/h
  Aelast%, Mean (SD): 12.5 %dose and 12.5 (2.7) %dose
  Aelast, Mean (SD): 25.1 (5.4) mg
[4]; male, human, plasma, oral, median tmax, range, single-dose administration, both Japanese and Caucasian subjects
  Tmax: 1 to 2 h
[4]; single doses 20, 60, 200 mg
  geometric mean ratio for dose-normalized AUCinf, higher in Japanese versus Caucasian subjects: 33.8–66.4%
  geometric mean ratio for dose-normalized Cmax, higher in Japanese versus Caucasian subjects: 45.7–98.8%
[4]; single doses 20 to 200 mg
  AUCinf higher in Japanese subjects compared with Caucasian subjects: 49%
  Cmax higher in Japanese subjects compared with Caucasian subjects: 70%
[4]; single doses, dose range of 20–200 mg
  Dose proportionality of Cmax and AUCinf: demonstrated
STAT5 phosphorylation
  Mean peak inhibition of STAT5 phosphorylation, dose dependence: increased with increasing single doses of peficitinib
[5]
  metabolizing enzymes: metabolized by the sulfotransferase (SULT) isoenzyme, SULT2A1, and the methyltransferase isoenzyme, nicotinamide N-methyltransferase

Source: paper PMC7181426 (Clinical Drug Investigation, 2020)
